The results in this text go back to ChEMBL document CHEMBL2331531, “Synthesis and biological evaluation of urea derivatives as highly potent and selective rho kinase inhibitors” (J Med Chem, 2013).

Structures are written as SMILES.

The nature of data set [1]: Oral bioavailability in Sprague-Dawley rat at 2 mg/kg by LC-MS/MS analysis. The settings on record: in vivo. The format is ADME, organism-based.
A short description of data set [2]: Cmax in Sprague-Dawley rat at 1 mg/kg, iv by LC-MS/MS analysis. Further details: dose 1 mg/kg, route intravenous. The settings on record: in vivo. Type of data set: ADME, organism-based.
For another data set, the system named is Rattus norvegicus. Kind of data set: AUC in Sprague-Dawley rat at 1 mg/kg, iv by LC-MS/MS analysis. The format is ADME, organism-based, Plasma. To be noted: in vivo. Details: dose 1 mg/kg, route intravenous.
Data set [3] can be described thus: Half life in Sprague-Dawley rat at 1 mg/kg, iv by LC-MS/MS analysis. Details: dose 1 mg/kg, route intravenous. Type of data set: ADME, organism-based. The settings on record: in vivo.
The nature of data set [4]: Volume of distribution in Sprague-Dawley rat at 1 mg/kg, iv by LC-MS/MS analysis. The format is ADME, organism-based. Details: dose 1 mg/kg, route intravenous. The settings on record: in vivo.
The next data set concerns the target CYP3A4 (Homo sapiens, UniProt P08684). The data set is described as follows: Inhibition of CYP3A4 (unknown origin)-mediated midazolam hydroxylation to 1'-Hydroxymidazolam at 10 uM relative to control. The format is ADME. The settings on record: probe midazolam.
The next data set deals with CYP2D6 (Homo sapiens, UniProt P10635). Kind of data set: Inhibition of CYP2D6 (unknown origin)-mediated bufuralol hydroxylation to 4'-Hydroxybufuralol at 10 uM relative to control. Type of data set: ADME. To be noted: probe bufuralol.
Chain of CYP2D6 (P10635 whole entry): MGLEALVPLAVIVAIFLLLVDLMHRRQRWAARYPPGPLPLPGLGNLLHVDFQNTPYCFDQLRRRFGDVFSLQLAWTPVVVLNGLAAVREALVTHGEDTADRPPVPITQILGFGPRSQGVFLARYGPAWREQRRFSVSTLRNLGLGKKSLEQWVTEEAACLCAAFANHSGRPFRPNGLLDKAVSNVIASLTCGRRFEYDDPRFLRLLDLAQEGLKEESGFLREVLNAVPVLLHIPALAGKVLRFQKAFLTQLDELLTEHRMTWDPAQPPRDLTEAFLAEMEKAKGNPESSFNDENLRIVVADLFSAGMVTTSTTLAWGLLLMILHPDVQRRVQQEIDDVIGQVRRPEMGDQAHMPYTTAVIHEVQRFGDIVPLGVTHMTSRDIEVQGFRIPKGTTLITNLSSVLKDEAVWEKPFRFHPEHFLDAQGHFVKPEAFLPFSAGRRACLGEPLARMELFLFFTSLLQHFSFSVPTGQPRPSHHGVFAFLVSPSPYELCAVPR
The next data set deals with CYP2C9 (Homo sapiens, UniProt P11712). Kind of data set: Inhibition of CYP2C9 (unknown origin)-mediated tolbutamide hydroxylation to hydroxy tolbutamide at 10 uM relative to control. Type of data set: ADME. The settings on record: probe tolbutamide.
Chain of CYP2C9 (P11712 whole entry): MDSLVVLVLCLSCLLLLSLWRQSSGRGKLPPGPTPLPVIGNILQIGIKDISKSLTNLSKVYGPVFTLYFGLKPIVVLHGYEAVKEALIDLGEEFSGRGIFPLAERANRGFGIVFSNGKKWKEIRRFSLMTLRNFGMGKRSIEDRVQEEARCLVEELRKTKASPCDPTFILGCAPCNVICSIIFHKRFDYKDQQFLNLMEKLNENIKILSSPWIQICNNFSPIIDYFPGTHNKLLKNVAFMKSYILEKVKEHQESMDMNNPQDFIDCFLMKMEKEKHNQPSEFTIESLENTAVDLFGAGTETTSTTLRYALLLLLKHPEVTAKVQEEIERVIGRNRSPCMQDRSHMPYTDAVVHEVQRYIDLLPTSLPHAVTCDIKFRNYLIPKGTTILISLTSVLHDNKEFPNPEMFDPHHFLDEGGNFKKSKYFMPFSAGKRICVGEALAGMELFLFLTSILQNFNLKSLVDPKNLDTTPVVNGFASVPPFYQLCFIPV
The next data set concerns the target T1, CYP1A2 (Homo sapiens, UniProt P05177).
T1 sequence (P05177 whole entry): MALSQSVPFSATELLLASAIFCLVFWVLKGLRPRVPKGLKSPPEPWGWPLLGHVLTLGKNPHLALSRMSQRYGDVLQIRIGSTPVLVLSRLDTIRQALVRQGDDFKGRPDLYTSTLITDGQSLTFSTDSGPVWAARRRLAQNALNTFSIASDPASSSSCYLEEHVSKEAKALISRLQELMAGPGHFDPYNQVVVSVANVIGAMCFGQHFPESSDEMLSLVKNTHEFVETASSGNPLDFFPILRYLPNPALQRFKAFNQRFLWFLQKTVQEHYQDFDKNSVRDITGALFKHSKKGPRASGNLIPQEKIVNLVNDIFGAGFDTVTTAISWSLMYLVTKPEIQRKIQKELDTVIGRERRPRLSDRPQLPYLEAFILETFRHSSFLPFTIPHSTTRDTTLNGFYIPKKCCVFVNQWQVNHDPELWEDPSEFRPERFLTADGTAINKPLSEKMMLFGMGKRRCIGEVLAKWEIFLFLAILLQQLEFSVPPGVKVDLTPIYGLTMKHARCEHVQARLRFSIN
The data set is described as follows: Inhibition of CYP1A2 (unknown origin)-mediated phenaceten demethylation to acetaminophen at 10 uM relative to control. Type of data set: ADME. The settings on record: probe phenacetin (printed: phenaceten).

The target in data set [5] is Rho-associated protein kinase 1 (Homo sapiens, UniProt Q13464). Kind of data set: Inhibition of ROCK1 (unknown origin) after 4 hrs by HTRF assay.
Chain of Rho-associated protein kinase 1 (Q13464 whole entry): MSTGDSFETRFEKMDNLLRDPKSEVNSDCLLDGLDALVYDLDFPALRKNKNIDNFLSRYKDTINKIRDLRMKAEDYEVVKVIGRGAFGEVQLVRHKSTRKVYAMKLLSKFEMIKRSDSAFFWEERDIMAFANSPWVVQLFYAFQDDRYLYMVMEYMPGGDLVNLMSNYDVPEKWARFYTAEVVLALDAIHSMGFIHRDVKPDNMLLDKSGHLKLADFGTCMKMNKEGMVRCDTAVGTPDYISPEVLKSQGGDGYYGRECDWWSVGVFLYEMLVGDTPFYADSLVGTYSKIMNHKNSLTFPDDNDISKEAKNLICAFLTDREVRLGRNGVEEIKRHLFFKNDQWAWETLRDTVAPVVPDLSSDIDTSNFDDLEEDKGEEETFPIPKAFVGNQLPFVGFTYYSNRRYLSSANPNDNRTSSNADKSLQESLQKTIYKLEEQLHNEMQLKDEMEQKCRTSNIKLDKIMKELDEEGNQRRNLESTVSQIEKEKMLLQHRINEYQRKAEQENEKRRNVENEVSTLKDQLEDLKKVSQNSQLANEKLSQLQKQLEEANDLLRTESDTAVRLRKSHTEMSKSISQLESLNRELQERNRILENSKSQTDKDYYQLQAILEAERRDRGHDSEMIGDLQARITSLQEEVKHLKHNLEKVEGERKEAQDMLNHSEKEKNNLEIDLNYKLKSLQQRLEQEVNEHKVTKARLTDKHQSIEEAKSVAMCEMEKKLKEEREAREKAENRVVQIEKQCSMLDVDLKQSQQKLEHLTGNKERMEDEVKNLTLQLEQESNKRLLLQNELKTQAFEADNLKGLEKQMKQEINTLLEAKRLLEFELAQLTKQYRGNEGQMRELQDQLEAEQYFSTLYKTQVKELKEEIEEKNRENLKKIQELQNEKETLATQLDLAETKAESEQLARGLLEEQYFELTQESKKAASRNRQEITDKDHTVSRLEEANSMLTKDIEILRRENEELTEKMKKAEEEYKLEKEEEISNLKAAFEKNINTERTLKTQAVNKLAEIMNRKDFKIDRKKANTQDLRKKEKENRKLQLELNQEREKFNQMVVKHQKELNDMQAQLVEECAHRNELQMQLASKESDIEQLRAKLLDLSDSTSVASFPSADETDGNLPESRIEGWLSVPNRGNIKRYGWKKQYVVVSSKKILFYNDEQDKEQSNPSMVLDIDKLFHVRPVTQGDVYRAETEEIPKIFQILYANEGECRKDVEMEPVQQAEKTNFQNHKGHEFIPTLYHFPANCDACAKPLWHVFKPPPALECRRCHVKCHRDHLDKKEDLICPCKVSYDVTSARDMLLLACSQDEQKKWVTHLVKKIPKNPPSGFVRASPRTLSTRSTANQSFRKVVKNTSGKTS
The nature of data set [6]: Inhibition of PKA (unknown origin) after 70 mins by luminescence assay. Details: species or system Homo sapiens.
The nature of data set [7]: Half life in human liver microsomes. Type of data set: ADME, Microsome. (Liver microsomes are a subcellular fraction often used to study metabolism.)
Data set [8] addresses Rho-associated protein kinase 2 (Homo sapiens, UniProt O75116). The data set is described as follows: Inhibition of ROCK2 (unknown origin) after 4 hrs by HTRF assay. A general note: In TR-FRET formats the signal depends on donor and acceptor labels being close together.
Data set [9] can be described thus: Inhibition of ROCK-mediated myosin light chain bisphosphorylation in rat A7R5 cells after 1 hr by fluorescence assay in presence of L-alpha-lysophosphatidic acid. The format is cell-based. The gist of the method:
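A7r5 cells in 20% FBS DMEM, plated 5000/well overnight, serum-starved 4 h in 0.05% FBS DMEM; compound 13333 nM to 18 nM final for 1 h, then 10 μM LPA 10 min; fixed, permeabilized, anti-ppMLC plus IR800 secondary; infrared scan, ppMLC signal normalized to TO-PRO-3 nuclear signal. IC50 as mean of two or more experiments.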

Chain of Rho-associated protein kinase 2 (O75116 whole entry): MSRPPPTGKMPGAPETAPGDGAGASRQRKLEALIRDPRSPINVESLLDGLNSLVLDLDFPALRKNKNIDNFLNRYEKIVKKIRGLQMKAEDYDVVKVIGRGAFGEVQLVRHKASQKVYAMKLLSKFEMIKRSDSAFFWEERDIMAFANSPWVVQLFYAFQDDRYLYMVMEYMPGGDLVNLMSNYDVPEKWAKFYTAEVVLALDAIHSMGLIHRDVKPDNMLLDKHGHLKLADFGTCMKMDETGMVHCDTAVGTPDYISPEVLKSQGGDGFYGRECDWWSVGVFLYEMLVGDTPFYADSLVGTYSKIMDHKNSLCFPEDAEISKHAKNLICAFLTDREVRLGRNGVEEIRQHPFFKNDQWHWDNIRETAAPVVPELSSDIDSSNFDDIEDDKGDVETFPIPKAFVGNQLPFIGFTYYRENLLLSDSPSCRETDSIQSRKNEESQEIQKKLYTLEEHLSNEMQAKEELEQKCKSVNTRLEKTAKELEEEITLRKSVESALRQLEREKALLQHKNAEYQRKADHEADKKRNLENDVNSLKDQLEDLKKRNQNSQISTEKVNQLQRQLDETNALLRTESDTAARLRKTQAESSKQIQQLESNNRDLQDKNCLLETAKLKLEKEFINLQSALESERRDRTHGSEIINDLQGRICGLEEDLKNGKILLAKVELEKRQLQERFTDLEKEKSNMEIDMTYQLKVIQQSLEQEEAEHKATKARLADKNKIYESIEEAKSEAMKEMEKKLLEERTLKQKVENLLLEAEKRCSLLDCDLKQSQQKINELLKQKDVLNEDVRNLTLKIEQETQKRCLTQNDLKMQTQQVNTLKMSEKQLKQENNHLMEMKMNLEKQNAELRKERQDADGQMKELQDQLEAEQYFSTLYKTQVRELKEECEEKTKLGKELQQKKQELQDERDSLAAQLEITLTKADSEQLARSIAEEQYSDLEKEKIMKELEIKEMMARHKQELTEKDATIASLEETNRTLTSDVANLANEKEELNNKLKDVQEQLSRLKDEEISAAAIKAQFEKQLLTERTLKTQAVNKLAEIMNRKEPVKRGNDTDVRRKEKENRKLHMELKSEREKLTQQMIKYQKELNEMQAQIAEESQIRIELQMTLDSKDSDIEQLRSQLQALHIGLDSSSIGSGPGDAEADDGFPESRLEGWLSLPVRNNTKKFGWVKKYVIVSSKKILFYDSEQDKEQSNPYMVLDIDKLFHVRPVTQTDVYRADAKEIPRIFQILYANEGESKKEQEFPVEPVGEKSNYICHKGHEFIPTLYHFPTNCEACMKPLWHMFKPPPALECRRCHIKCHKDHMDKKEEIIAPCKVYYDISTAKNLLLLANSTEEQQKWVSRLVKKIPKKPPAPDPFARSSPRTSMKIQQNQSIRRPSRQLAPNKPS
Chain of CYP3A4 (P08684 whole entry): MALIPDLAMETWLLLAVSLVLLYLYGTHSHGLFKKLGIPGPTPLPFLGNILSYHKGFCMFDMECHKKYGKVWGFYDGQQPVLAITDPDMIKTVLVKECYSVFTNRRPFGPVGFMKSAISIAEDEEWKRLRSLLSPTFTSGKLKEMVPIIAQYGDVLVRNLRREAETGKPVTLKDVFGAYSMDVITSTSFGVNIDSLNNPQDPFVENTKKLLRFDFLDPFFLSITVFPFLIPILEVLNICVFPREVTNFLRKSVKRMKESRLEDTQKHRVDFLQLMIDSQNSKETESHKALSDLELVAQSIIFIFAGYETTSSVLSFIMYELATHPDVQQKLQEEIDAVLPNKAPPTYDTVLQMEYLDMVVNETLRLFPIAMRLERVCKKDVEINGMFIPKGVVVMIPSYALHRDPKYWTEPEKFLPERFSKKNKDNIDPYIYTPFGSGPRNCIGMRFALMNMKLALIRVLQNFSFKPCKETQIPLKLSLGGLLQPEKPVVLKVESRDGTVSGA

In [1], `O=C(Nc1ccc(-c2cn[nH]c2)cc1)N(CCO)Cc1ccccc1` showed a bioavailability of 46%. Also, the Cmax in [2] worked out at 1100 nM. Moreover, in the data set with Rattus norvegicus, the AUC amounted to 3.6 µM·h. In addition, the half-life is 1.9 h in data set [3] and more than 2 h in [7]. Moreover, the Vd in [4] was 1.9 L/kg. In addition, the inhibition at 10 µM amounted to 15% on CYP3A4, 29% on CYP2D6, 93% at CYP2C9 and 9% on CYP1A2. Further, the IC50 was 33 nM in [5], 610 nM in [6], 12 nM in data set [8] and 59 nM in data set [9].

Usually bioavailability stands for the share of a dose that reaches the circulation, judged against a reference dose that is usually intravenous. For orientation: Cmax means the highest concentration seen after dosing. In general, AUC refers to concentration integrated over time. A low value points to less exposure. A word on the half-life: it is the time in which the quantity being followed falls by half. Low values mean fast loss, high ones slow loss. As usually defined, the Vd is a proportionality between amount in the body and measured concentration, not a real space. A high value points to wide distribution into tissue. By inhibition is commonly meant the drop in the measured response relative to a control, in per cent. The term IC50 denotes the midpoint of a concentration-inhibition curve.
